From PubChem
SKBR3 24h inh = SK-BR-3 proliferation inhibitors | SK-BR-3 viability, CellTiter-Glo ATP luminescence, 24 h; active compounds read low | viability, % at 10 µM | 0.47% of 41,000 active | AID 847;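 active = viability at or below the median of all test compounds minus 3 SD, in both replicates if run twice, cut at about 45% in these data; inconclusive = duplicate replicates that disagree with each other; inactive = viability above that cutoff in every replicate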;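 note: 100% = median untreated cell wells and 0% = median positive control drug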
Jurkat viability = cytotoxicity toward Jurkat cells | Jurkat E6.1 viability, ATP luminescence, 48 h | inhibition, % at 4 µM | 1.2% of 56,000 active | AID 463;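 active = inhibition above the mean inhibition of all tested compounds plus 3 SD, cut at about 28% in these data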
HEK293 NFkB inh = lowers PMA/ionomycin-induced NF-kB signal in HEK293 cells; 0.21% of 62,000 active; inhibition, % at 3 µM; AID 465; HEK-293 NF-kB luciferase reporter, luminescence;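 active = inhibition above the mean of all tested compounds plus 3 SD, cut at about 40% in these data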;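 note: 0% = stimulated DMSO wells and 100% = 10 µM reference inhibitor 5653914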
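Signal: luciferase luminescence; Material: HEK-293 cells with stable firefly luciferase reporter driven by four HIV NF-kB elements; Probe or stimulus: PMA with ionomycin; Replication: tested once; Times: 1 h compound pretreatment, then 16 h stimulation at 37 °C, 5% CO2; Benchmarks: DMSO and 10 µM reference inhibitor; Evaluation: per-plate % inhibition versus controls.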
HER2 expr 66K = Her2 kinase expression inhibition; SKBR-3 HER2 protein level, AlphaScreen, 18-24 h; active compounds read low; 0.69% of 65,000 active; HER2 level % of control, % at 10 µM; AID 645;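 active = HER2 level under 5% of the carrier-only control; inconclusive = no clear call, values can overlap the other calls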;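 note: 100% = DMSO carrier and 0% = 500 nM PU-H71 HSP90 inhibitor; lower value means stronger loss of Her2 protein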
Target sequence (P04626 whole entry, looked up): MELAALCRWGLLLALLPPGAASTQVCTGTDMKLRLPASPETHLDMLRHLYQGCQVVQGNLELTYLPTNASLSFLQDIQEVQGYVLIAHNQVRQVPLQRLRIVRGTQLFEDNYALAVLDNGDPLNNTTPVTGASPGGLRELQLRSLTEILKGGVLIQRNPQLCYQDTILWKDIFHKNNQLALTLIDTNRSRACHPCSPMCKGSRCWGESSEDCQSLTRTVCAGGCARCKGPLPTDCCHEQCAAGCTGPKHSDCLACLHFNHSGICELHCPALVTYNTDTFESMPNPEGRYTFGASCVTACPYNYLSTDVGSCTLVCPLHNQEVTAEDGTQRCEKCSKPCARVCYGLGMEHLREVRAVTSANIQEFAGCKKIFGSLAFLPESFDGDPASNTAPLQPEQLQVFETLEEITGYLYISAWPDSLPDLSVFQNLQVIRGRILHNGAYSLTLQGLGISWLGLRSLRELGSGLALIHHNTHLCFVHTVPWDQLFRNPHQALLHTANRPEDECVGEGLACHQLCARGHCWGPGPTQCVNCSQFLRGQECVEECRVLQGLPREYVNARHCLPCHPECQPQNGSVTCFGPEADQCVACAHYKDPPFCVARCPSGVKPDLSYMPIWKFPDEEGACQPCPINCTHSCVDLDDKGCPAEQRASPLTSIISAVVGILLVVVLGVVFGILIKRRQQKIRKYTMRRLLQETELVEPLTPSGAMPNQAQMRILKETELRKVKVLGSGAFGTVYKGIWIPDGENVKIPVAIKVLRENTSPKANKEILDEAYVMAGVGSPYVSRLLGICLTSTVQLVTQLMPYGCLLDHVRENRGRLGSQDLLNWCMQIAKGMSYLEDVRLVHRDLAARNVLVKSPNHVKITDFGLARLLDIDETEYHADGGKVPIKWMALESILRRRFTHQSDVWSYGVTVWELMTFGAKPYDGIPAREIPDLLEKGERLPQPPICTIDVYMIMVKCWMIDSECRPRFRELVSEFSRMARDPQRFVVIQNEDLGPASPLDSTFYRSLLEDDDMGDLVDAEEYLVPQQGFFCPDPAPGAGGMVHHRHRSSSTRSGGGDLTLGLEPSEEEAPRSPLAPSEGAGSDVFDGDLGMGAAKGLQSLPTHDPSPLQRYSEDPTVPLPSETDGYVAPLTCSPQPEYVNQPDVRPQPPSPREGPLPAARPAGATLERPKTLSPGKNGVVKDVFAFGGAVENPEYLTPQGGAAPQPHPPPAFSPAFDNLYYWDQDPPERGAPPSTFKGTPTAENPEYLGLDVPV
Active calls of the source: *. Shown are actives, neighbours in structure and some others; about 2% of the full set was active somewhere.

CCN(CC)CCCN1C(=O)C(=O)/C(=C(/O)c2ccc3c(c2)CC(C)O3)C1c1ccncc1 (stereo unspecified) was read as SKBR3 24h inh 112 and HER2 expr 66K 117.
`Cc1ccc(S(=O)(=O)c2c(C)nn(C(C)(C)C)c2OC(=O)c2ccc(Br)o2)cc1` gave Jurkat viability -5, HEK293 NFkB inh -3 and HER2 expr 66K 4.1*.
For CC1=C(C)CS(=O)N(S(=O)(=O)c2ccc(Cl)cc2)C1 (stereo unspecified) the results were SKBR3 24h inh 78, Jurkat viability 69*, HEK293 NFkB inh -9 and HER2 expr 66K 84.
Screening CC(=O)N1CCc2c(sc(NC(=O)c3ccc(S(=O)(=O)N(C)C)cc3)c2C#N)C1 returned Jurkat viability 0, HEK293 NFkB inh 14 and HER2 expr 66K 104.
For CC1CCN(CCNC(=O)C2CCCN(S(=O)(=O)c3cccc4nonc34)C2)CC1 (stereo unspecified) the results were HEK293 NFkB inh 23 and HER2 expr 66K 61.
`CCOC(=O)N1CCN(C(=O)CN(c2cc(Cl)ccc2OC)S(=O)(=O)c2ccccc2)CC1` gave SKBR3 24h inh 95, Jurkat viability 0, HEK293 NFkB inh 9 and HER2 expr 66K 47.
Screening CCOC(=O)c1ccc(NC(=O)c2ccc(CN3CCOCC3)cc2)cc1 returned Jurkat viability 53*, HEK293 NFkB inh 31 and HER2 expr 66K 105.
For N#Cc1c(NC(=O)CSc2nc(N)cc(=O)[nH]2)sc2c1CCCCCC2 the results were SKBR3 24h inh 94, Jurkat viability 56*, HEK293 NFkB inh 11 and HER2 expr 66K 89.
`C=CCc1cccc2cc(C(=O)NC)c(=O)oc12` gave SKBR3 24h inh 108, Jurkat viability -5, HEK293 NFkB inh 3 and HER2 expr 66K -18*.
O=C(/C=C\Nc1ccc2c(c1)OCO2)c1ccccn1 was read as Jurkat viability -1, HEK293 NFkB inh 48* and HER2 expr 66K 47.
For CC1CN=C(N(C(=O)Nc2ccccc2)c2ccc(S(=O)(=O)N3CCOCC3)cc2)S1 (stereo unspecified) the results were Jurkat viability 13, HEK293 NFkB inh 15 and HER2 expr 66K 1.3*.
For CCOc1ccccc1NC(=O)C1CCN(S(=O)(=O)c2cccc3cccnc23)CC1 the results were Jurkat viability 0, HEK293 NFkB inh 16 and HER2 expr 66K 102.
For C=CCn1c(=O)/c(=C/c2cc(OC)c(OC)c(OC)c2)s/c1=C(/C#N)c1nc2ccccc2n1C the results were SKBR3 24h inh 40*, HEK293 NFkB inh 8 and HER2 expr 66K 80.
CCOC(=O)CSC1=C(C#N)C(c2ccc(C)s2)CC(=O)N1 (stereo unspecified) was read as SKBR3 24h inh 118, Jurkat viability 86*, HEK293 NFkB inh 23 and HER2 expr 66K 43.
For C=CCN(CC=C)c1nc2ccccc2nc1C(C#N)C(=O)OCCOC (stereo unspecified) the results were SKBR3 24h inh 84, Jurkat viability 2, HEK293 NFkB inh 9 and HER2 expr 66K 103.
Screening N=c1n(CCN2CCCCC2)c2ccccc2n1CC(O)c1cccc(Br)c1 (stereo unspecified) returned SKBR3 24h inh 44*, Jurkat viability 3, HEK293 NFkB inh 6 and HER2 expr 66K 35.
O=C(O)c1ccc(N2CCCCC2)cc1 was read as Jurkat viability -13, HEK293 NFkB inh 3 and HER2 expr 66K 91.
`CC(C)CCN(C)C1CCN(S(=O)(=O)c2cccc(C(F)(F)F)c2)CC1` gave Jurkat viability -8, HEK293 NFkB inh -9 and HER2 expr 66K 106.
Screening COc1ccc(-n2nnc3c(SCC(=O)Nc4ccc5c(c4)OCCO5)ncnc32)cc1 returned Jurkat viability -2, HEK293 NFkB inh 3 and HER2 expr 66K -7.2*.
For Cc1cc(C(=O)CSc2nnnn2-c2ccc(O)cc2)c(C)n1Cc1ccc2c(c1)OCO2 the results were Jurkat viability 1, HEK293 NFkB inh 14 and HER2 expr 66K 180.
Screening Cc1cc(NC(=O)CSc2nc(-c3ccco3)cc(C(F)(F)F)n2)n(-c2ccccc2)n1 returned SKBR3 24h inh 86, Jurkat viability 33*, HEK293 NFkB inh 23 and HER2 expr 66K 31.
Screening Cc1noc(C)c1COc1cccc(C(=O)OCC(=O)N2CC(=O)Nc3ccccc32)c1 returned Jurkat viability 84*, HEK293 NFkB inh -4 and HER2 expr 66K 94.
Screening CN(C)CC(C(=O)c1ccccc1)c1ccccc1 (stereo unspecified) returned SKBR3 24h inh 6.4*, Jurkat viability 101*, HEK293 NFkB inh 32 and HER2 expr 66K -55*.
`COc1cc(-c2nnc3sc(-c4ccccn4)nn23)cc(OC)c1OC` gave SKBR3 24h inh 90, Jurkat viability 0, HEK293 NFkB inh -3 and HER2 expr 66K 124.
